Screening results (PubChem BioAssay)
CCR6 antag = CCR6 (human) receptor antagonism; CHO-K1 CCR6 PathHunter beta-arrestin, luminescence, CCL20-stimulated; inhibition, % at 20 µM; hit rate 0.49% among 340,000;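 active = compounds whose inhibition of the agonist-driven luminescence signal at 20 µM reaches about 50%, limit read from the data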;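 also: cells stimulated with CCL20 at 14 nM final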
m5-HT2A agonist = agonists of mouse serotonin 5-HT2A receptor (HTR2A); CHO-K1 mHTR2A beta-arrestin complementation, luminescence; percent of 30 µM serotonin response; activation, % at 7.6 µM; hit rate 0.66% among 360,000; AID 624169;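 active = activation above a run cutoff, the mean activation of all tested compounds plus 3 SD, cut at about 14% in these data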
Target sequence (P35363 whole entry, looked up): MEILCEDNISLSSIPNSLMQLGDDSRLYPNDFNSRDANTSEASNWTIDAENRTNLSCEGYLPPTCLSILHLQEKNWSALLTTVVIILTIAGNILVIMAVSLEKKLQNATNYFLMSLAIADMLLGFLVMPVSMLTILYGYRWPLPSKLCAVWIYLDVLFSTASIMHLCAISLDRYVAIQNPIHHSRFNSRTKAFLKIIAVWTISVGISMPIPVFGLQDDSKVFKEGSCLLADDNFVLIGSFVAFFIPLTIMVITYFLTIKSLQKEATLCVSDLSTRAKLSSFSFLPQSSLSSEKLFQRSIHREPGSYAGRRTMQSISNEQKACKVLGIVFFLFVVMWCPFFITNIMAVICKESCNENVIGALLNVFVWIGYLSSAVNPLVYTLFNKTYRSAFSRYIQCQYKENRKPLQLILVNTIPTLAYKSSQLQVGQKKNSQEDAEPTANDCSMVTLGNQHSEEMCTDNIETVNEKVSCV
APJ antagonist = APJ receptor antagonism; CHO-K1 APJ beta-arrestin complementation, luminescence; P35414; inhibition, % at 20 µM; hit rate 0.32% among 330,000;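 active = inhibition above about 40% at 20 µM, limit read from the data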;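 also: cells challenged with 10 nM apelin-13 agonist together with compound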
EBI2 antag = blocks human EBI2 receptor beta-arrestin signaling | P32249 | EBI2 beta-arrestin recruitment, luminescence, 7a,25-OHC stimulated | inhibition, % at 5 µM | hit rate 0.81% among 360,000; in the data active = inhibition above about 38%;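 also: enzyme fragment complementation signal reports receptor beta-arrestin coupling in cells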
CXCR6 block = blocks human CXCR6 beta-arrestin recruitment. O00574. CHO-K1 PathHunter CXCR6 beta-arrestin, luminescence. inhibition, % at 20 µM. hit rate 0.36% among 360,000; in the data active = inhibition above about 34%, passing the limit was not always enough;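 also: antagonist mode with CXCL16 agonist at 10 nM final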
APJ agonist = activates the human apelin receptor APJ; hit rate 0.11% among 330,000; activation, % at 20 µM; P35414; AID 2520; CHO-K1 APJ PathHunter beta-arrestin, luminescence; 0% DMSO wells, 100% apelin;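 active = activation more than six SD over the plate average, tested at 20 µM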
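Test system – PathHunter CHO-K1 APJ (AGTRL-1) beta-arrestin reporter cells · Input – 1000 cells/well · Compound – single test compound dose, 20 µM final, 1% DMSO · Times – compound stimulation 90 min at 25 °C, detection 60 min · Technique – beta-gal luminescence · Read-out basis – APJ–arrestin association signal · Control set – negative DMSO alone, positive Apelin-13 at 10 nM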
EBI2 antag conf = confirmation of human EBI2 receptor antagonists; shares compounds with EBI2 antag; EBI2 beta-arrestin luminescence, 7a,25-OHC antagonism; inhibition, % at 5 µM; hit rate 29% among 2,400;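 active = inhibition of at least 50%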
EBI2 ag = activates EBI2, counter-screen for EBI2 antagonists | shares compounds with EBI2 antag | EBI2-expressing cells, agonist mode, luminescence, 60 min; 0% vehicle, 100% 7α,25-dihydroxycholesterol control | activation, % at 5 µM | 2,400 tested, under 10 active | AID 652000;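 active = activation of at least 50%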
bGal cs = beta-galactosidase inhibition counter-screen | shares compounds with EBI2 antag | purified beta-galactosidase, luminescent Galacton Star, 15 min | inhibition, % at 5 µM | hit rate 1% among 2,400 | AID 652176;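 active = replicate-average signal at least 3 plate SD below neutral wells, shown as high inhibition, flagging enzyme-inhibiting false positives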;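 also: higher means stronger loss of beta-gal luminescence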
Each line names hits and unclear results; the compound was inactive in the other large screens (follow-up assays come after a bar, where shown). Most compounds without a hit are left out; they make up all but 2.2% or so of the library.

CSc1cccc(NC(=O)/C=C/c2ccc(Cl)cc2)c1	EBI2 antag 59 | EBI2 antag conf 68 | EBI2 ag inactive | bGal cs inactive
Cc1cc(OCC(=O)N(C)Cc2ccccc2)ccc1Br	EBI2 antag 91.4 | EBI2 antag conf 86.7 | EBI2 ag inactive | bGal cs inactive
CC1CC(C)CN(c2ccc([N+](=O)[O-])cc2-c2nn[nH]n2)C1 (stereo not given)	EBI2 antag 74 | EBI2 antag conf 51 | EBI2 ag inactive | bGal cs inactive
CC(CCc1ccccc1)NC(=O)c1ccccc1F (stereo not given)	none
CCN1C/C(=C/c2ccc(OC)c(O)c2)C(=O)/C(=C/c2ccc(OC)c(O)c2)C1	none
COc1ccccc1N1CCN(C(=O)c2cccc(C(=O)N3CCN(c4ccccc4OC)CC3)c2)CC1	none
CC(C)C(NS(=O)(=O)c1ccccc1)C(=O)OCC(=O)NNC(=O)c1ccccc1 (stereo not given)	EBI2 antag 53.5 | EBI2 antag conf inactive | EBI2 ag inactive | bGal cs inactive
COc1ccc(CCN2C(=O)C(Oc3ccccc3C)C2c2ccc3c(c2)OCO3)cc1 (stereo not given)	EBI2 antag 55.0 | EBI2 antag conf inactive | EBI2 ag inactive | bGal cs inactive
CC1C(=O)N(Cc2cn(Cc3ccco3)nn2)CCS(=O)(=O)N1Cc1ccc(-c2ccc(Cl)cc2)cc1 (stereo not given)	none (no result: CCR6 antag, APJ antagonist, APJ agonist)
O=C(c1cc(-c2ccc(Cl)cc2)n[nH]1)N1CCN(C(=O)c2ccco2)CC1	EBI2 antag 42.4 | EBI2 antag conf inactive | EBI2 ag inactive | bGal cs inactive
COc1cc2cc(C(c3nnnn3C3CCCC3)N(C)C3CCCCC3)c(=O)[nH]c2cc1OC (stereo not given)	EBI2 antag 58 | EBI2 antag conf 54 | EBI2 ag inactive | bGal cs inactive
COc1cc2cc(C(c3nnnn3C3CCCCC3)N(C)C3CCCCC3)c(=O)[nH]c2cc1OC (stereo not given)	EBI2 antag 36 | EBI2 antag conf inactive | EBI2 ag inactive | bGal cs inactive
COc1ccccc1N1CCN(C(=O)c2cc3ccccc3[nH]2)CC1	EBI2 antag 73.2 | EBI2 antag conf 55.5 | EBI2 ag inactive | bGal cs inactive
C[C@@H]1CN([C@H](C)CO)C(=O)CCCn2nncc2CO[C@H]1CN(C)Cc1cccc2c1OCCCO2	none (no result: CCR6 antag, APJ antagonist, APJ agonist)
Cc1nc(CS(=O)(=O)c2ccc(Cl)cc2)cc(Sc2ccc(Cl)cc2)n1	EBI2 antag 73 | EBI2 antag conf 62 | EBI2 ag inactive | bGal cs inactive
O=C(/C=C/c1ccc(F)cc1)N1CCN(Cc2ccccc2)CC1	EBI2 antag 92.7 | EBI2 antag conf 79.5 | EBI2 ag inactive | bGal cs inactive
COc1ccc2nc(C)cc(SCC(=O)N/N=C/c3cccc4ccccc34)c2c1	EBI2 antag 46 | EBI2 antag conf inactive | EBI2 ag inactive | bGal cs inactive
CCOC(=O)c1c(NC(=O)C2C3C=CC(CC3)C2C(=O)O)sc(C)c1C (stereo not given)	none
O=C(/C=C/c1ccc(Cl)cc1)N1CCOCC1	EBI2 antag 50.2 | EBI2 antag conf inactive | EBI2 ag inactive | bGal cs inactive
COc1ccc(/C=C/C(=O)N2CCC(c3ccccc3)C2)cc1 (stereo not given)	EBI2 antag 70 | EBI2 antag conf 55 | EBI2 ag inactive | bGal cs inactive
CCN(CC)C(=O)c1cccc(-c2csc(C(C)(O)c3ccncc3)n2)c1 (stereo not given)	none (no result: CCR6 antag, APJ antagonist, APJ agonist)
O=c1cc(CN(Cc2ccccc2)Cc2ccccc2)c2c(ccc3ccccc32)o1	none (no result: CCR6 antag, APJ antagonist, APJ agonist)
CN(/C=C/C(=O)C(F)(F)F)Cc1ccccc1	EBI2 antag 39 | EBI2 antag conf inactive | EBI2 ag inactive | bGal cs inactive
CC(C)(C)CC(C)(C)c1ccc(O)c(Cc2ccc(Cl)cc2Cl)c1	EBI2 antag 75 (no result: APJ antagonist, APJ agonist) | EBI2 antag conf inactive | EBI2 ag inactive | bGal cs inactive
COc1cc(C(=O)NCCOc2ccc(Cl)cc2)ccc1OCc1c(C)noc1C	EBI2 antag 72 | EBI2 antag conf 56 | EBI2 ag inactive | bGal cs inactive
COCCN1C(=O)c2ccccc2C1c1nnnn1Cc1ccccc1 (stereo not given)	none (no result: CCR6 antag, APJ antagonist, APJ agonist)
Cc1ccc2c(C)c(C(=O)N3CCN(Cc4ccc5c(c4)OCO5)CC3)oc2c1C	EBI2 antag 44 | EBI2 antag conf inactive | EBI2 ag inactive | bGal cs inactive
c1ccc(-c2nc3ccccc3[nH]2)cc1	none
Cc1ccc(S(=O)(=O)NCCC(=O)NNC(=O)COc2ccc(Br)cc2)cc1C	EBI2 antag 62.9 | EBI2 antag conf inactive | EBI2 ag inactive | bGal cs inactive
COCCNC(=S)N/N=C(\C)c1ccc(Cl)c(Cl)c1	none
CCOC(=O)c1c(NC(=O)C2=C(C)NC(=S)NC2c2ccc(F)cc2)sc(C)c1C (stereo not given)	EBI2 antag 82.1 | EBI2 antag conf 52.9 | EBI2 ag inactive | bGal cs inactive
CCC(C)(C)C1CCC(=NNC(=S)Nc2ccccc2)CC1 (stereo not given)	none
CC1(C)CC(=O)C=C(c2ccc(-c3ccc(OC(F)(F)F)cc3)cc2)C1=O	none (no result: CCR6 antag, APJ antagonist, APJ agonist)
COC(=O)[C@@]12C[C@@H](CC(=O)NCCCN3CCCC3=O)C(=O)N(Cc3ccc4c(c3)OCO4)C1=CCC(C)(C)C2	none (no result: CCR6 antag, APJ antagonist, CXCR6 block, APJ agonist)
CC(NC(=O)COC(=O)/C=C/c1ccc(Cl)cc1)c1ccccc1 (stereo not given)	EBI2 antag 48 | EBI2 antag conf inactive | EBI2 ag inactive | bGal cs inactive
Cc1c(C(=O)N(Cc2ccccc2)C2CCS(=O)(=O)C2)oc2ccccc12 (stereo not given)	none
NC(=O)c1ccc(-c2ccc(N3C(c4ccsc4)=Cc4ccc(F)cc4C3CC(=O)c3ccco3)cc2)cc1 (stereo not given)	none (no result: CCR6 antag, APJ antagonist, APJ agonist)
O=C(NCC(c1ccccc1Cl)N1CCCC1)C1CCN(C(=O)Nc2ccccc2)CC1 (stereo not given)	EBI2 antag 53 | EBI2 antag conf inactive | EBI2 ag inactive | bGal cs inactive
CCc1ccc(CN(C)C(=O)c2cc(=O)c3ccccc3o2)cc1	EBI2 antag 86 | EBI2 antag conf 65 | EBI2 ag inactive | bGal cs inactive
CCOC(=O)C(=O)N(C)c1c(CC)nc2c(OCc3ccc(OC(F)F)cc3)cccn12	none (no result: CCR6 antag, APJ antagonist, APJ agonist)
